Test results taken from ChEMBL document CHEMBL2380254, “Optimization of tocotrienols as antiproliferative and antimigratory leads” (Eur J Med Chem, 2013).

What was measured:
Type in all cases: functional, cell-based
MDA-MB-231 [1] = experiment: Antimigratory activity against human MDA-MB-231 cells after 24 hrs by wound-healing assay; details: MDA-MB-231, 24 h
Procedure, shortened: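 MDA-MB-231 in RPMI 1640 with 10% FBS grown to >95% confluent monolayer, scratched with a pipette tip and washed. Then 24 h exposure in 0.5% serum at five non-toxic concentrations in DMSO, triplicate, DMSO as negative control. Diff Quick fixed and stained; migrated cells counted in ≥3 random 40× fields. IC50 = concentration inhibiting migration of 50% of cells.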

MCF7 = experiment: Antiproliferative activity against human MCF7 cells by MTT assay
Procedure, shortened: (§1)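 Cells plated at 8 × 10^3/well (MDA-MB-231) or 10^4/well (MCF7) in 96-well plates. Compounds fed in media with 5% FBS (MDA-MB-231) or 1% FBS (MCF7). MTT read-out of viable cells.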

MDA-MB-231 [2] = experiment: Antiproliferative activity against human MDA-MB-231 cells by MTT assay; procedure, shortened: as §1
[3] = Antiproliferative activity against mouse +SA cells by MTT assay; details: +SA cell
Procedure, shortened: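 Mouse +SA mammary epithelial cells in serum-free DMEM/F12 with BSA, transferrin, insulin and EGF. Compounds from DMSO stock conjugated to BSA (overnight, 37 °C); 0–40 µM, final DMSO <0.1%. MTT 0.42 mg/mL for 4 h at 37 °C, isopropanol solubilization, OD 570 nm. Cell number from a standard curve; IC50 by non-linear regression.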

Row | IC50 (MDA-MB-231 [1]) [µM] | IC50 (MCF7) [µM] | IC50 (MDA-MB-231 [2]) [µM] | Compound | IC50 [3] [µM]
1 | > 40 |  |  | CC(C)=CCC/C(C)=C/CC/C(C)=C/CC[C@]1(C)CCc2cc(O)cc(C)c2O1 [DELTA-TOCOTRIENOL] | 
2 | 8.1 | > 20 | 9.6 | CC(C)=CCC/C(C)=C/CC/C(C)=C/CC[C@]1(C)CCc2c3c(c(C)c(C)c2O1)OCN(CCCO)C3 | 2.5
3 |  |  |  | CC(C)=CCC/C(C)=C/CC/C(C)=C/CC[C@]1(C)CCc2c3c(c(C)c(C)c2O1)OCN(CCO)C3 | 1.7
4 |  |  |  | COc1ccc(CCN2COc3cc4c(c(C)c3C2)O[C@](C)(CC/C=C(\C)CC/C=C(\C)CCC=C(C)C)CC4)cc1OC | 0.84
5 |  |  |  | CCOC(CCN1COc2cc(C)c3c(c2C1)CC[C@@](C)(CC/C=C(\C)CC/C=C(\C)CCC=C(C)C)O3)OCC | 1
6 |  |  |  | CC(C)=CCC/C(C)=C/CC/C(C)=C/CC[C@]1(C)CCc2c3c(cc(C)c2O1)OCN(C)C3 | 1.3
7 |  |  |  | CC(C)=CCC/C(C)=C/CC/C(C)=C/CC[C@]1(C)CCc2cc(O)c(CO)c(C)c2O1 | 6.6
8 |  |  |  | CC(C)=CCC/C(C)=C/CC/C(C)=C/CC[C@]1(C)CCc2c3c(c(C)c(C)c2O1)OCN(CCCCCC(=O)O)C3 | 5
9 |  |  |  | CC(C)=CCC/C(C)=C/CC/C(C)=C/CC[C@]1(C)CCc2c3c(cc(C)c2O1)OCN(CCCCCC(=O)O)C3 | 5.1
10 |  |  |  | C=CCN1COc2c(C)c(C)c3c(c2C1)CC[C@@](C)(CC/C=C(\C)CC/C=C(\C)CCC=C(C)C)O3 | 11.6
11 | 1.3 | 6 | > 5 | CC(C)=CCC/C(C)=C/CC/C(C)=C/CC[C@]1(C)CCc2c3c(cc(C)c2O1)OCN(CCO)C3 | 4.2
12 |  |  |  | CC(C)=CCC/C(C)=C/CC/C(C)=C/CC[C@]1(C)CCc2c3c(c(C)c(C)c2O1)OCN(CCCCC(=O)O)C3 | 1.8
13 |  |  |  | CC(C)=CCC/C(C)=C/CC/C(C)=C/CC[C@]1(C)CCc2c3c(cc(C)c2O1)OCN(CCCCC(=O)O)C3 | 11.9
14 |  |  |  | CC(C)=CCC/C(C)=C/CC/C(C)=C/CC[C@]1(C)CCc2c3c(c(C)c(C)c2O1)OCN(C1CCN(Cc2ccccc2)CC1)C3 | 8.7
15 |  |  |  | CC(C)=CCC/C(C)=C/CC/C(C)=C/CC[C@]1(C)CCc2cc3c(c(C)c2O1)CN(CCO)CO3 | 0.96
16 |  | > 20 | 0.8 | CC(C)=CCC/C(C)=C/CC/C(C)=C/CC[C@]1(C)CCc2c3c(c(C)c(C)c2O1)OCN(CC1CCNCC1)C3 | 4.6
17 |  |  |  | CC(C)=CCC/C(C)=C/CC/C(C)=C/CC[C@]1(C)CCc2c3c(c(C)c(C)c2O1)OCN(C)C3 | 2.2
18 |  |  |  | CC(C)=CCC/C(C)=C/CC/C(C)=C/CC[C@]1(C)CCc2c3c(cc(C)c2O1)OCN(Cc1cccc([N+](=O)[O-])c1)C3 | 29.1
19 |  |  |  | CC(C)=CCC/C(C)=C/CC/C(C)=C/CC[C@]1(C)CCc2c(CO)c(O)cc(C)c2O1 | > 20
20 |  |  |  | CC(C)=CCC/C(C)=C/CC/C(C)=C/CC[C@]1(C)CCc2c3c(c(C)c(C)c2O1)OCN(Cc1cccc([N+](=O)[O-])c1)C3 | 24.6
21 |  |  |  | CCOC(CCN1COc2c(C)c(C)c3c(c2C1)CC[C@@](C)(CC/C=C(\C)CC/C=C(\C)CCC=C(C)C)O3)OCC | 9.3
22 |  |  |  | CC(C)=CCC/C(C)=C/CC/C(C)=C/CC[C@]1(C)CCc2c(CO)c(O)c(C)c(C)c2O1 | 2.6
23 |  | > 20 | 27.3 | CC(C)=CCC/C(C)=C/CC/C(C)=C/CC[C@]1(C)CCc2c3c(c(C)c(C)c2O1)OCN(Cc1ccccc1)C3 | 2
